These results are taken from ChEMBL document CHEMBL1121608, “Modification of the 5' position of purine nucleosides. 2. Synthesis and some cardiovascular properties of adenosine-5'-(N-substituted)carboxamides” (J Med Chem, 1980).

As usually defined, the LD50 is the dose expected to kill half of the subjects tested. A lower LD50 goes with greater toxicity.

Data set [1] relates to Canis familiaris. Nature of the data set: Total time in minutes elapsed from the initiation of the change until return to the pretest value of blood pressure in coronary sinus of anesthetized dog at intravenous dosage of 0.01 mg/kg. In kind it is functional, Canis lupus familiaris.
Data set [2] deals with Canis familiaris. Briefly: Total time in minutes elapsed from the initiation of the change until return to the pretest value of blood pressure in coronary sinus of anesthetized dog at intravenous dosage of 0.10 mg/kg. In kind it is functional, Canis lupus familiaris. Conditions: dose 0.1 mg/kg. The gist of the method: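 Open-chest anesthetized dogs were given the compound intravenously. Duration is the total minutes from the start of the change until return to the pretest value. Blood pressure was recorded as change from control.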

Data set [3] has as its system Canis familiaris. Briefly: Total time in minutes elapsed from the initiation of the change until return to the pretest value of heart rate in coronary sinus of anesthetized dog at intravenous dosage of 0.01 mg/kg. In kind it is functional, Canis lupus familiaris.
The test system of data set [4] is Canis familiaris. Nature of the data set: Total time in minutes elapsed from the initiation of the change until return to the pretest value of heart rate in coronary sinus of anesthetized dog at intravenous dosage of 0.10 mg/kg. Conditions: dose 0.1 mg/kg. In kind it is functional, Canis lupus familiaris.
Data set [5] has as its system Canis familiaris. Nature of the data set: Total time in minutes elapsed from the initiation of the change until return to the pretest value of oxygen partial pressure in coronary sinus of anesthetized dog at intravenous dosage of 0.01 mg/kg. In kind it is functional, Canis lupus familiaris.
Data set [6] deals with Canis familiaris. Briefly: Total time in minutes elapsed from the initiation of the change until return to the pretest value of oxygen partial pressure in coronary sinus of anesthetized dog at intravenous dosage of 0.10 mg/kg. In kind it is functional, Canis lupus familiaris. Conditions: dose 0.1 mg/kg.
Data set [7] has as its system Canis familiaris. Nature of the data set: Tested for percent increase in coronary sinus partial pressure of oxygen (PO2) in open chest anesthetized dog at intravenous dosage of 0.01 mg/kg. In kind it is functional, Canis lupus familiaris.
The test system of data set [8] is Canis familiaris. Briefly: tested for the percent increase in heart rate (HR) in open chest anesthetized dog at intravenous dosage of 0.10 mg/kg. The note with it: dose 0.1 mg/kg. In kind it is functional, Canis lupus familiaris.
The subject of data set [9] is Canis familiaris. Nature of the data set: Tested for the percent increase in coronary sinus partial pressure of oxygen (PO2) in open chest anesthetized dog at intravenous dosage of 0.10 mg/kg. In kind it is functional, Canis lupus familiaris. Conditions: dose 0.1 mg/kg.
Data set [10] in a line: Lethal dose in mice after intraperitoneal administration. In kind it is toxicity, organism-based. Conditions: mouse, in vivo, ip. Summed up:
(§1)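 Male and female mice, three per dose group, were given the compound by the stated route in increments of 0.5 log doses. The LD50 was estimated as an approximate value.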

Data set [11] in a line: Lethal dose in mice after peroral administration. The note with it: mouse, in vivo, po. In kind it is toxicity, organism-based. The gist of the method:
as §1

Data set [12] deals with Canis familiaris. Briefly: Total time in minutes elapsed from the initiation of the change until return to the pretest value of blood pressure in coronary sinus of anesthetized dog at intravenous dosage of 1 mg/kg. In kind it is functional, Canis lupus familiaris.
In data set [13] the test system is Canis familiaris. Briefly: Total time in minutes elapsed from the initiation of the change until return to the pretest value of blood pressure in coronary sinus of anesthetized dog at intravenous dosage of 10 mg/kg. In kind it is functional, Canis lupus familiaris.
Data set [14] deals with Canis familiaris. Briefly: Total time in minutes elapsed from the initiation of the change until return to the pretest value of heart rate in coronary sinus of anesthetized dog at intravenous dosage of 1 mg/kg. In kind it is functional, Canis lupus familiaris.
In data set [15] the test system is Canis familiaris. Nature of the data set: Total time in minutes elapsed from the initiation of the change until return to the pretest value of heart rate in coronary sinus of anesthetized dog at intravenous dosage of 10 mg/kg. In kind it is functional, Canis lupus familiaris.
The subject of data set [16] is Canis familiaris. Briefly: Total time in minutes elapsed from the initiation of the change until return to the pretest value of oxygen partial pressure in coronary sinus of anesthetized dog at intravenous dosage of 1 mg/kg. In kind it is functional, Canis lupus familiaris. Summed up:
(§2)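 Open-chest anesthetized dogs given compound by intravenous injection. Coronary sinus PO2 was monitored, and duration was the total time in minutes from the onset of the change until return to the pretest value.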

Data set [17] has as its system Canis familiaris. Briefly: Total time in minutes elapsed from the initiation of the change until return to the pretest value of oxygen partial pressure in coronary sinus of anesthetized dog at intravenous dosage of 10 mg/kg. In kind it is functional, Canis lupus familiaris. Summed up: as §2
In data set [18] the test system is Canis familiaris. Nature of the data set: Tested for percent increase in coronary sinus partial pressure of oxygen (PO2) in open chest anesthetized dog at intravenous dosage of 1.00 mg/kg. In kind it is functional, Canis lupus familiaris.
For data set [19], the system named is Canis familiaris. Nature of the data set: Tested for the percent increase in aortic blood pressure (BP) in open chest anesthetized dog at intravenous dosage of 1.00 mg/kg. In kind it is functional, Canis lupus familiaris, Artery. The gist of the method: (§3)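 Open-chest anesthetized dogs, compound given iv at the stated dose. Aortic blood pressure is reported as the change from the control (pre-dose) value. Other set-up follows the group's earlier cardiovascular protocol.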

Data set [20] has as its system Canis familiaris. Briefly: Tested for the percent increase in aortic blood pressure (BP) in open chest anesthetized dog at intravenous dosage of 10.00 mg/kg. In kind it is functional, Canis lupus familiaris, Artery. Summed up: as §3
For data set [21], the system named is Canis familiaris. Nature of the data set: Tested for the percent increase in coronary sinus partial pressure of oxygen (PO2) in open chest anesthetized dog at intravenous dosage of 10.00 mg/kg. In kind it is functional, Canis lupus familiaris.
Data set [22] deals with Canis familiaris. Briefly: tested for the percent increase in heart rate (HR) in open chest anesthetized dog at intravenous dosage of 1 mg/kg. In kind it is functional, Canis lupus familiaris.
Data set [23] has as its system Canis familiaris. Nature of the data set: tested for the percent increase in aortic blood pressure (BP) in open chest anesthetized dog at intravenous dosage of 1 mg/kg. In kind it is functional, Canis lupus familiaris, Artery. Summed up:
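Open-chest anesthetized dogs received intravenous doses. Aortic blood pressure was recorded as the change from control.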

Data set [24] deals with Canis familiaris. Nature of the data set: tested for percent increase in coronary sinus partial pressure of oxygen (PO2) in open chest anesthetized dog at intravenous dosage of 1 mg/kg. In kind it is functional, Canis lupus familiaris.
Data set [25] deals with Mus musculus. Briefly: Tested for the lethal dose in mice after administration intraperitoneally. In kind it is functional. Conditions: ip. Summed up:
as §1

The subject of data set [26] is Mus musculus. Nature of the data set: Tested for the lethal dose in mice after administration perorally. In kind it is functional. The note with it: po. The gist of the method: as §1
Data set [27] deals with Canis familiaris. Briefly: Total time in minutes elapsed from the initiation of the change until return to the pretest value of blood pressure in coronary sinus of anesthetized dog at intravenous dosage of 2 mg/kg. In kind it is functional, Canis lupus familiaris.
In data set [28] the test system is Canis familiaris. Nature of the data set: Total time in minutes elapsed from the initiation of the change until return to the pretest value of heart rate in coronary sinus of anesthetized dog at intravenous dosage of 2 mg/kg. In kind it is functional, Canis lupus familiaris.
The test system of data set [29] is Canis familiaris. Briefly: Total time in minutes elapsed from the initiation of the change until return to the pretest value of oxygen partial pressure in coronary sinus of anesthetized dog at intravenous dosage of 2 mg/kg. In kind it is functional, Canis lupus familiaris. The gist of the method: as §2
Data set [30] deals with Canis familiaris. Nature of the data set: Tested for the percent increase in aortic blood pressure (BP) in open chest anesthetized dog at intravenous dosage of 2.00 mg/kg. In kind it is functional, Canis lupus familiaris, Artery. The gist of the method: as §3
The subject of data set [31] is Canis familiaris. Briefly: Tested for percent increase in coronary sinus partial pressure of oxygen (PO2) in open chest anesthetized dog at intravenous dosage of 2.00 mg/kg. In kind it is functional, Canis lupus familiaris.
Data set [32] concerns Canis familiaris. Briefly: Total time in minutes elapsed from the initiation of the change until return to the pretest value of blood pressure in coronary sinus of anesthetized dog at intravenous dosage of 0.05 mg/kg. In kind it is functional, Canis lupus familiaris.
For data set [33], the system named is Canis familiaris. Briefly: Total time in minutes elapsed from the initiation of the change until return to the pretest value of heart rate in coronary sinus of anesthetized dog at intravenous dosage of 0.05 mg/kg. In kind it is functional, Canis lupus familiaris.
The test system of data set [34] is Canis familiaris. Nature of the data set: Total time in minutes elapsed from the initiation of the change until return to the pretest value of oxygen partial pressure in coronary sinus of anesthetized dog at intravenous dosage of 0.05 mg/kg. In kind it is functional, Canis lupus familiaris.
For data set [35], the system named is Canis familiaris. Nature of the data set: tested for the percent increase in heart rate (HR) in open chest anesthetized dog at intravenous dosage of 0.05 mg/kg. In kind it is functional, Canis lupus familiaris.
Data set [36] concerns Canis familiaris. Nature of the data set: tested for percent increase in coronary sinus partial pressure of oxygen (PO2) in open chest anesthetized dog at intravenous dosage of 0.05 mg/kg. In kind it is functional, Canis lupus familiaris.
The subject of data set [37] is Canis familiaris. Nature of the data set: Total time in minutes elapsed from the initiation of the change until return to the pretest value of blood pressure in coronary sinus of anesthetized dog at intravenous dosage of 5 mg/kg. In kind it is functional, Canis lupus familiaris.
Data set [38] relates to Canis familiaris. Nature of the data set: Total time in minutes elapsed from the initiation of the change until return to the pretest value of heart rate in coronary sinus of anesthetized dog at intravenous dosage of 5.00 mg/kg. In kind it is functional, Canis lupus familiaris.
Data set [39] relates to Canis familiaris. Briefly: Total time in minutes elapsed from the initiation of the change until return to the pretest value of oxygen partial pressure in coronary sinus of anesthetized dog at intravenous dosage of 5 mg/kg. In kind it is functional, Canis lupus familiaris. The gist of the method: as §2
Data set [40] concerns Canis familiaris. Nature of the data set: Tested for the percent increase in aortic blood pressure (BP) in open chest anesthetized dog at intravenous dosage of 5.00 mg/kg. In kind it is functional, Canis lupus familiaris, Artery. Summed up: as §3
Data set [41] deals with Canis familiaris. Nature of the data set: Tested for the percent increase in coronary sinus partial pressure of oxygen (PO2) in open chest anesthetized dog at intravenous dosage of 5.00 mg/kg. In kind it is functional, Canis lupus familiaris.

With `NC(=O)[C@H]1OC(n2cnc3c(N)ncnc32)[C@H](O)[C@@H]1O` (stereo partly specified), the Duration is on record as 20 min in data set [1]; 240 min in [2]; 25 min in data set [3]; 240 min in [4]; 25 min in [5]; 240 min in data set [6]. Further, the PO2 in [7] worked out at 79%; in data set [9], 41%. For the same compound, in [8], the HR is recorded as 72%. In addition, the 50% lethal dose (LD50) in data set [10] is 5 mg/kg; in [11], 50 mg/kg.
On to `CCN(CC)CCNC(=O)[C@H]1OC(n2cnc3c(N)ncnc32)[C@H](O)[C@@H]1O` (stereo partly specified), for which the Duration was found to be 0 min in [12]; 22 min in [13]; 0 min in [14]; 60 min in data set [15]; 6 min in [16]; 60 min in data set [17]. In addition, the PO2 is given as 57% in data set [18] and 25% in data set [21]. Besides, the results for the BP in data set [19] and in data set [20] were 0% and 7%, respectively. In addition, the 50% lethal dose (LD50) in [10] is 50 mg/kg; in data set [11] it was more than 1000 mg/kg.
Consider `Nc1ncnc2c1ncn2C1O[C@H](C(=O)NCc2ccccc2)[C@@H](O)[C@H]1O` (stereo partly specified), for which the Duration in data set [12] is 60 min; in [14], 24 min; in [16], 60 min. Also, in [22], the HR is listed as 13%. In [23], this compound yielded a BP of 5 mmHg. The same compound had a PO2 in data set [24] of 48%. In addition, the values for the median lethal dose (LD50) in data set [25] and in data set [26] were 200 mg/kg and more than 1000 mg/kg, respectively.
`Nc1ncnc2c1ncn2[C@@H]1O[C@H](CO)[C@@H](O)[C@H]1O` [ADENOSINE]: the Duration in [27] turned out to be 2 min; in data set [28], 4 min; in data set [29] it was 2 min. The BP in data set [30] is 60 mmHg. The compound further gave a PO2 in [31] of 200%.
For the compound `Nc1ncnc2c1ncn2C1O[C@H](C(=O)NCC2CC2)[C@@H](O)[C@H]1O` (stereo partly specified), the results for the Duration in data set [32], in data set [33] and in [34] were 120 min, 0 min and 120 min, respectively. Also, the HR in data set [35] is reported as 0%. The compound also came in with a PO2 in [36] of 47%. In addition, the LD50 in data set [10] was 20 mg/kg; in data set [11], 200 mg/kg.
For the compound `Nc1ncnc2c1ncn2C1O[C@H](C(=O)NC23CC4CC(CC(C4)C2)C3)[C@@H](O)[C@H]1O` (stereo partly specified), the Duration in [12] amounted to 1 min; in data set [37], 8 min; in [14], 2 min; in data set [38], 60 min; in [16], 30 min; in [39], 60 min. In [22], this compound came in with an HR of 55%. Moreover, the BP in data set [40] came out at 5 mmHg; in data set [23] it was 22 mmHg. Moreover, the PO2 is reported as 209% in data set [41] and 56% in data set [24]. For the same compound, the median lethal dose (LD50) in data set [10] and in data set [11] was more than 300 mg/kg each time.
